Assay results published in ChEMBL document CHEMBL1145405, “Synthesis, biochemical, and cellular evaluation of farnesyl monophosphate prodrugs as farnesyltransferase inhibitors” (J Med Chem, 2007).
Each block holds one compound with its values, some of them ahead of it. The source made the active and inactive calls. No cut-off for these calls is given here.

How the values were obtained:
[1] = molecular target: Protein farnesyltransferase (Rattus norvegicus); assay: Inhibition of farnesyltransferase assessed as farnesylation of Dansyl-GCVLS peptide
[2] = test system: STS-26T; assay: Growth inhibition of human STS-26T cells at 1 to 5 uM after 24 hrs; assay type: functional, cell-based
Summary of the method: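 STS-26T cultures were plated in medium with 5% FBS and dosed about 24 h later at 1, 3 or 5 µM, alone or with 1 µM lovastatin, against a DMSO vehicle. Cells were harvested at various times by trypsinization and counted with a hemocytometer; viability was judged by trypan blue exclusion. Values are means ± SD of three culture dishes.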

[3] = Cell cycle arrest in human STS-26T cells assessed as accumulation in G1 phase at 1 uM after 24 hrs; assay type: functional, cell-based
Summary of the method: (§1)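 STS-26T cells were grown in RPMI-1640 with 5% FBS and penicillin/streptomycin at 37 °C under 5% CO2. About 24 h after plating, cells were treated with 1 µM compound, alone or with 1 µM lovastatin, against a DMSO control. After 24 h, DNA content was read by flow cytometry (at least 10^4 events). G1, S and G2/M percentages of the nonapoptotic population came from histogram fitting.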

[4] = Cell cycle arrest in human STS-26T cells assessed as accumulation in G2/M phase at 1 uM after 24 hrs; assay type: functional, cell-based
Summary of the method: as §1

[5] = Cell cycle arrest in human STS-26T cells assessed as accumulation in S phase at 1 uM after 24 hrs; assay type: functional, cell-based
Summary of the method: as §1

[6] = Apoptosis in human STS-26T cells at 1 uM after 24 hrs; assay type: functional

IC50 [1]: 5000 nM
SMILES: CC(C)=CCC/C(C)=C/CC/C(=C/COP(=O)(O)O)CC=C(C)C

SMILES: C=CC/C(=C\COP(=O)(OCc1ccc([N+](=O)[O-])o1)N(C)CCCCCl)CC/C=C(\C)CCC=C(C)C (centres undefined)
Activity [2]: inactive | Activity [3]: 48% | Activity [4]: 12% | Activity [5]: 40% | Activity [6]: 0.5%

SMILES: CC(C)=CCC/C(C)=C/CC/C(=C/COP(=O)(OCc1ccc([N+](=O)[O-])o1)N(C)CCCCCl)CC=C(C)C (centres undefined)
Activity [2]: inactive

IC50 [1]: 16 nM
SMILES: CC(C)=CCC/C(C)=C/CC/C(=C/COP(=O)(O)O)C(C)(C)C

IC50 [1]: 13 nM
SMILES: C=CC/C(=C\COP(=O)(O)O)CC/C=C(\C)CCC=C(C)C

SMILES: CC(C)=CCC/C(C)=C/CC/C(=C/COP(=O)(OCc1ccc([N+](=O)[O-])o1)N(C)CCCCCl)C(C)(C)C (centres undefined)
Activity [2]: inactive

SMILES: CC[C@H](C)C(=O)O[C@H]1C[C@@H](C)C=C2C=C[C@H](C)[C@H](CC[C@@H]3C[C@@H](O)CC(=O)O3)[C@H]21 [LOVASTATIN]
Activity [3]: 53% | Activity [4]: 10% | Activity [5]: 37% | Activity [6]: 0.3%
